RGS4 block: human RGS4 inhibition | HEK293 M3R/RGS4 inducible, Fluo-4 calcium flux; hits give high values; triggered by carbachol at its EC20 | hit rate 0.45% among 310,000 | P49798 | B-score at 10 µM | AID 463165;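 active = B-score, a plate-corrected calcium signal, over three deviations above library mean, with baseline fluorescence within five deviations of library mean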;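 also: RGS4 expression induced by doxycycline in cells with stable M3 receptor; B-score is computed from the integrated fluorescence ratio over baseline after carbachol; higher B-score means a larger calcium signal and so more RGS4 inhibition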
MrgX1 allo act: human MrgX1 positive allosteric modulation, primary screen; Q96LB2; MrgX1-HEK293, Fluo-4 calcium flux, FDSS; hits give high values; B-score at 10 µM; hit rate 0.63% among 310,000;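 active = plate-corrected calcium response at least 3 library SD above typical, normal starting fluorescence, not activating the receptor alone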;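 also: compound read alongside a low EC10 to EC30 dose of BAM8-22 agonist; peak minus trough fluorescence over baseline measured at the second addition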
Target sequence (Q96LB2 whole entry, looked up): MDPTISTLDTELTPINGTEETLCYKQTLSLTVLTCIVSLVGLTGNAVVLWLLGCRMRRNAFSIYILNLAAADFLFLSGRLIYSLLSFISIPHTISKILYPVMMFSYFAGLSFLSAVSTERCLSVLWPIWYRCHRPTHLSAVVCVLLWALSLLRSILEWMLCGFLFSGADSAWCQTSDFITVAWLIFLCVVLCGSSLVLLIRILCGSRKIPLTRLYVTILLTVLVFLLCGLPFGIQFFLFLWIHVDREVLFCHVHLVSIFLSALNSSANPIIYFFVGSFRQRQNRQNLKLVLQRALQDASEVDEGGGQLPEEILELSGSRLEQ
MrgX1 ag: human MrgX1 receptor agonism, primary screen; hit rate 0.44% among 310,000; Q96LB2; MrgX1-HEK293 cells, Fluo-4 calcium fluorescence, agonist mode; hits give high values; B-score at 10 µM; AID 588627;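 active = calcium response B-score plate-corrected fluorescence ratio at least 3 library SD, with starting fluorescence B-score inside 5 SD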
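Material: HEK293 cells stably expressing human MrgX1 receptor | Quantity: 15,000 cells per well | Times: Cells plated overnight, dye loaded 0.5 h 37 °C, 0.5 h room temperature | Measured by: Kinetic Fluo-4 NW fluorescence of intracellular calcium | Control set: Positive and negative controls per plate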
PHOSPHO1 block: inhibitors of human PHOSPHO1 phosphatase. Q8TCT1. recombinant PHOSPHO1, absorbance phosphatase assay. inhibition, % at 13.3 µM. hit rate 1.1% among 290,000. AID 1565; in the data active = inhibition above about 60%
RGS4 act: RGS4 potentiation or activation | HEK293 M3R/inducible RGS4, carbachol calcium flux Fluo4; hits give low values | hit rate 0.92% among 310,000 | AID 463111 | B-score at 10 µM;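 active = B-score of the integrated calcium signal more than 4 SD below the library mean, with starting fluorescence not abnormally high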;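 also: negative B-score means reduced calcium response which marks RGS4 activation or potentiation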
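Assay system: Inducible-RGS4 HEK293 cells carrying M3 receptor | Schedule: Compound preincubation 20 min at room temperature before agonist | Signal: Kinetic calcium fluorescence imaging with Fluo4-AM dye, 2 µM | Read-out basis: B score from integrated fluorescence ratio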
MrgX1 antag: blocks BAM8-22 activation of human MrgX1 receptor | Q96LB2 | MRGX1-HEK293 calcium flux, Fluo-4, BAM8-22 antagonism; hits give low values | B-score at 10 µM | hit rate 1.3% among 310,000 | AID 588676;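 active = calcium-response B-score plate-corrected more than 3 library SD below zero, starting fluorescence within 5 deviations, no agonist response on first addition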;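 also: peak minus trough fluorescence over baseline after final BAM8-22 challenge near maximal dose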
* = called active by the depositor; i = inactive; · = no result shown. This is a sample that favours compounds with a hit; in the whole collection about 4.5% have one here.

SMILES | RGS4 block | MrgX1 allo act | MrgX1 ag | PHOSPHO1 block | RGS4 act | MrgX1 antag
CC(C)OC(=O)c1ccc2nc3ccccc3nc2c1 | i | i | i | 15.6 | i | i
c1ccc(OCc2nnc3sc(C4COc5ccccc5O4)nn23)cc1 (stereo not drawn) | i | i | i | 80.3* | i | i
CCNC(=O)C(=O)Nc1cc2c3c(c1)CCC(=O)N3CCC2 | i | i | i | 64.9* | i | i
CC(=O)Nc1ccc(SCCCC(=O)c2ccccc2)cc1 | i | i | i | 31.0 | i | i
N#CC1=C(N)N2C(=C(C#N)C1c1ccccc1)Sc1ccccc12 (stereo not drawn) | i | i | i | -13.2 | i | i
COc1ccc(C(=O)NC(=S)Nc2ccccc2F)cc1 | i | i | i | -5.1 | i | i
Cc1nc2nc(SCC(N)=O)[nH]c2cc1Br | i | i | i | 18.9 | i | i
O=C(NNC(=S)Nc1cccc2ccccc12)c1cccc(Br)c1 | i | i | i | 64.4* | i | i
C=CCn1c(-c2cccc(OCC)c2)n[nH]c1=S | i | i | i | -44.7 | i | i
COc1ccc(-c2csc(NC(=O)c3nc(-c4ccccc4)oc3C)n2)cc1 | i | i | i | 39.3 | i | i
CCc1cc2c(SCc3ccc(C(=O)OC)o3)ncnc2s1 | i | i | i | 24.0 | i | i
Cc1ccc2cc(C3CC(c4ccco4)=NN3S(=O)(=O)c3ccccc3)c(Cl)nc2c1 (stereo not drawn) | i | i | 37.8* | -11.7 | i | i
CCC(Sc1ncccc1C(=O)O)C(=O)N1CCCC1 (stereo not drawn) | i | i | i | 11.3 | i | i
Cc1cc(NC(=O)c2ccco2)c(=O)n(Cc2cccc(C(F)(F)F)c2)c1 | i | i | i | 14.3 | i | i
CCc1nnc(NC(=O)CCC(=O)N2CCN(S(=O)(=O)c3cc(Cl)ccc3OC)CC2)s1 | i | i | i | 69.7* | i | i
COC(=O)c1ccc(CC(=O)c2ccc(O)cc2O)o1 | i | i | i | 63.7* | i | i
CCC(C)Sc1ccc(-c2nc3ccc(C)cn3c2NCc2ccccc2)cc1OC (stereo not drawn) | i | i | i | · | -8.6* | i
Cc1cccc(NC(=O)c2ccc3c(c2)C(=O)N(Cc2cccnc2)C3=O)c1C | i | i | i | 42.6 | i | i
CCOc1ccc(NC(=O)CC2C(=O)N(c3ccccc3)C(=O)N2CCc2cccs2)cc1 (stereo not drawn) | i | i | i | -23.6 | i | i
COC(=O)C(C)Oc1ccc2c(c1)O/C(=C\c1ccco1)C2=O (stereo not drawn) | i | i | i | 30.8 | -9.07* | i
C/C(CC(=O)NCc1ccccc1)=N\NC(=O)c1cnccn1 | i | i | i | 0.8 | i | i
CCOC(=O)CSc1nc2c(sc(=S)n2-c2ccccc2OC)c(=O)n1-c1ccccc1OC | i | i | i | 14.0 | i | i
O=C(CN1CCCCCC1)N/N=C/c1ccc2ccccc2c1 | i | i | i | -11.0 | i | i
CCN(CC)C(=O)c1[nH]cnc1C(=O)Nc1ccc(OC)cc1 | i | i | i | 25.1 | i | i
COc1ccccc1-c1nc2s/c(=C\c3cccs3)c(=O)n2n1 | i | i | i | -14.2 | i | i
CCOC(=O)c1[nH]c(C)c(CC(C)C)c1C | i | i | i | 19.2 | i | i
O=C(/C=C/c1ccco1)NC(=S)Nc1ccccc1 | i | 12.9* | i | 7.8 | i | i
N#C/C(=C\c1ccc(N2CCCCC2)o1)C(=O)Nc1cccc(Br)c1 | i | i | 52.6* | -17.2 | i | i

Screens from PubChem.
